Source: ChEMBL document CHEMBL1139303, “One-pot synthesis of 5-phenylimino, 5-thieno or 5-oxo-1,2,3-dithiazoles and evaluation of their antimicrobial and antitumor activity” (2009)
≈ marks a conversion by molar mass, not a printed value. Calls of active or inactive are those of the source. No cut-off for these calls is given here.

Tests used:
[1] = system: Candida albicans; assay: Antifungal activity against Candida albicans ATCC 10231 after 24 hrs by broth macrodilution method; format: functional; conditions: ATCC 10231, 24 h
In short: (§1)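 Yeasts pre-grown on yeast extract peptone dextrose medium, 30 °C, 24 h. MIC and MFC by macro-dilution broth method; compounds in DMSO, max 2.13% solvent in cultures. Amphotericin B and fluconazole as references. MFC/MIC ratio computed; ≥4 taken as fungistatic. Triplicate.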

[2] = system: Nakaseomyces glabratus; assay: Antifungal activity against Candida glabrata DSM6425 after 24 hrs by broth macrodilution method; format: functional; conditions: DSM6425, 24 h; in short: as §1
[3] = system: Candida tropicalis; assay: Antifungal activity against Candida tropicalis DSM 1346 after 24 hrs by broth macrodilution method; format: functional; conditions: DSM 1346, 24 h; in short: as §1
[4] = system: Candida albicans; assay: Ratio of MFC to MIC against Candida albicans ATCC 10231; format: functional
In short: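 C. albicans ATCC10231 was pre-grown on yeast extract peptone dextrose agar for 24 h at 30 °C. MIC and MFC were determined by broth macro-dilution, with compounds dissolved in DMSO at no more than 2.13% solvent in the liquid culture. Each endpoint was measured in triplicate, and the MFC was divided by the MIC to give the ratio.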

[5] = system: Nakaseomyces glabratus; assay: Ratio of MFC to MIC against Candida glabrata DSM6425; format: functional; in short: as §1
[6] = system: Candida tropicalis; assay: Ratio of MFC to MIC against Candida tropicalis DSM 1346; format: functional; in short: as §1
[7] = system: Escherichia coli; assay: Antibacterial activity against Escherichia coli ATCC 25922 at 50 ug after 24 hrs by agar diffusion method; format: functional; conditions: ATCC 25922, 24 h, read-out: IZ
In short: (§2)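 Bacteria pre-grown 24 h on nutritive agar (tryptone soy agar for E. faecalis, L. inocua) at 37 °C (30 °C for E. faecalis, L. inocua, B. cereus). Agar well diffusion with 50 µg compound in 80% DMSO; 80% DMSO alone as control. Inhibition zone diameter averaged from triplicate, scored 6-9, 9-12, >12 mm.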

[8] = system: Pseudomonas aeruginosa; assay: Antibacterial activity against Pseudomonas aeruginosa ATCC 27853 at 50 ug after 24 hrs by agar diffusion method; format: functional, organism-based; in short: as §2
[9] = system: Klebsiella pneumoniae; assay: Antibacterial activity against Klebsiella pneumoniae CIP 53153 at 50 ug after 24 hrs by agar diffusion method; format: functional, organism-based; in short: as §2
[10] = system: Enterococcus faecalis; assay: Antibacterial activity against Enterococcus faecalis CIP 103214 at 50 ug after 24 hrs by agar diffusion method; format: functional; conditions: CIP 103214, 24 h, read-out: IZ; in short: as §2
[11] = system: Staphylococcus aureus; assay: Antibacterial activity against Staphylococcus aureus ATCC 25923 at 50 ug after 24 hrs by agar diffusion method; format: functional; in short: as §2
[12] = system: Bacillus cereus; assay: Antibacterial activity against Bacillus cereus at 50 ug after 24 hrs by agar diffusion method; format: functional; conditions: read-out: IZ; in short: as §2
[13] = system: Listeria innocua; assay: Antibacterial activity against Listeria innocua at 50 ug after 24 hrs by agar diffusion method; format: functional; conditions: read-out: IZ; in short: as §2
[14] = system: Escherichia coli; assay: Antibacterial activity against Escherichia coli ATCC 25922 after 24 hrs by broth macrodilution method; format: functional; conditions: ATCC 25922, 24 h
In short: (§3)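 Bacteria pre-grown 24 h on nutritive agar (tryptone soy agar for E. faecalis, L. inocua) at 37 °C (30 °C for E. faecalis, L. inocua, B. cereus). MIC and MBC determined by macro-dilution broth method; MBC = lowest concentration killing 99.99% of inoculum. Compounds in DMSO, max 2.13% solvent in cultures. Triplicate.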

[15] = system: Enterococcus faecalis; assay: Antibacterial activity against Enterococcus faecalis CIP 103214 after 24 hrs by broth macrodilution method; format: functional; conditions: CIP 103214, 24 h; in short: as §3
[16] = system: Staphylococcus aureus; assay: Antibacterial activity against Staphylococcus aureus ATCC 25923 after 24 hrs by broth macrodilution method; format: functional; conditions: ATCC 25923, 24 h; in short: as §3
[17] = system: Bacillus cereus; assay: Antibacterial activity against Bacillus cereus after 24 hrs by broth macrodilution method; format: functional; in short: as §3
[18] = system: Listeria innocua; assay: Antibacterial activity against Listeria innocua after 24 hrs by broth macrodilution method; format: functional; in short: as §3
[19] = system: Candida albicans; assay: Antifungal activity against Candida albicans ATCC 10231 at 50 ug after 24 hrs by agar diffusion method; format: functional; conditions: ATCC 10231, 24 h, read-out: IZ
In short: (§4)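 Yeasts grown on yeast extract peptone dextrose medium at 30 °C for 24 h, then agar well diffusion with 50 µg compound in 80% DMSO; 80% DMSO alone as control. Averaged inhibition zone diameter from triplicate, scored 6-9, 9-12 or >12 mm.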

[20] = system: Nakaseomyces glabratus; assay: Antifungal activity against Candida glabrata DSM6425 at 50 ug after 24 hrs by agar diffusion method; format: functional; conditions: DSM6425, 24 h, read-out: IZ; in short: as §4
[21] = system: Candida tropicalis; assay: Antifungal activity against Candida tropicalis DSM 1346 at 50 ug after 24 hrs by agar diffusion method; format: functional; conditions: DSM 1346, 24 h, read-out: IZ; in short: as §4
[22] = system: Pichia kudriavzevii; assay: Antifungal activity against Issatchenkia orientalis DSM6128 at 50 ug after 24 hrs by agar diffusion method; format: functional, organism-based; in short: as §4
[23] = system: MCF7; assay: Antiproliferative activity against human MCF7 cells after 72 hrs by MTT assay; format: functional; conditions: MCF7, 72 h
In short: (§5)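 5000 cells per well added to pre-equilibrated medium at 37 °C; compounds from 10^-3 M DMSO stocks, final 10^-5 M. After 72 h, MTT (5 g/L) for 4 h, formazan dissolved in DMSO, OD 550 nm. % growth inhibition vs 1% DMSO medium (0%) and 10% SDS lysis (100%); mean ± SEM, 24 measures, three independent experiments.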

[24] = system: MDA-MB-231; assay: Antiproliferative activity against human MDA-MB-231 cells after 72 hrs by MTT assay; format: functional; conditions: MDA-MB-231, 72 h; in short: as §5
[25] = system: MDA-MB-231; assay: Antiproliferative activity against human MDA-MB-231 cells at 10 uM after 72 hrs by MTT assay; format: functional; conditions: MDA-MB-231, 72 h; in short: as §5

| SMILES | MFC [1] [µg/mL] | MIC [1] [µg/mL] | MFC [2] [µg/mL] | MIC [2] [µg/mL] | MFC [3] [µg/mL] | MIC [3] [µg/mL] | Ratio [4] | Ratio [5] | Ratio [6] | zone of inhibition at 50 µg/disc [7] [mm] | Activity [8] | Activity [9] | zone of inhibition at 50 µg/disc [10] [mm] | zone of inhibition at 50 µg/disc [12] [mm] | zone of inhibition at 50 µg/disc [13] [mm] | MBC [14] [µg/mL] | MIC [14] [µg/mL] | MBC [15] [µg/mL] | MIC [15] [µg/mL] | MBC [16] [µg/mL] | also measured |
| --- | --- | --- | --- | --- | --- | --- | --- | --- | --- | --- | --- | --- | --- | --- | --- | --- | --- | --- | --- | --- | --- |
| OC(Cn1cncn1)(Cn1cncn1)c1ccc(F)cc1F [FLUCONAZOLE] | > 128 | 2 (≈ 6.53 µM) | > 128 | 4 (≈ 13.1 µM) | > 128 | 4 (≈ 13.1 µM) | >64 | >32 | >32 |  |  |  |  |  |  |  |  |  |  |  |  |
| CCOC(=O)c1nssc1=S | > 48 | 48 (≈ 232 µM) | 48 (≈ 232 µM) | 32 (≈ 154 µM) | > 48 | 48 (≈ 232 µM) |  | 1.5 |  | 9 | inactive | inactive | 9 | 9 | 6 | > 48 | > 48 | > 48 | > 48 | > 48 | Activity [11]: 12 mm; MIC [16]: 48 µg/mL (≈ 232 µM); MBC [17]: > 48 µg/mL; MIC [17]: > 48 µg/mL; MBC [18]: > 48 µg/mL; MIC [18]: 32 µg/mL (≈ 154 µM); zone of inhibition at 50 µg/disc [19]: > 12 mm; zone of inhibition at 50 µg/disc [20]: 6 mm; zone of inhibition at 50 µg/disc [21]: 6 mm; Activity [22]: inactive; GI50 [23]: > 10 µM; GI50 [24]: > 10 µM; inhibition at 10 µM [25]: 0% |
| S=c1ssnc1-c1ccccn1 | > 48 | 32 (≈ 151 µM) | 48 (≈ 226 µM) | 8 (≈ 37.7 µM) | 48 (≈ 226 µM) | 32 (≈ 151 µM) |  | 6 | 1.5 | 6 | inactive | inactive | > 12 | 9 | 9 | > 48 | > 48 | > 48 | 48 (≈ 226 µM) | > 48 | zone of inhibition at 50 µg/disc ([11]; Staphylococcus aureus, ATCC 25923, 24 h, read-out: IZ): 12 mm; MIC [16]: 48 µg/mL (≈ 226 µM); MBC [17]: > 48 µg/mL; MIC [17]: > 48 µg/mL; MBC [18]: > 48 µg/mL; MIC [18]: 16 µg/mL (≈ 75.4 µM); zone of inhibition at 50 µg/disc [19]: > 12 mm; zone of inhibition at 50 µg/disc [20]: 9 mm; zone of inhibition at 50 µg/disc [21]: 9 mm; Activity [22]: inactive; GI50 [23]: > 10 µM; GI50 [24]: > 10 µM; inhibition at 10 µM [25]: 0% |
| C[C@@H]1[C@H](O)[C@@H](C)/C=C/C=C/C=C/C=C/C=C/C=C/C=C/[C@H](O[C@@H]2O[C@H](C)[C@@H](O)[C@H](N)[C@@H]2O)C[C@@H]2O[C@](O)(C[C@@H](O)C[C@@H](O)[C@H](O)CC[C@@H](O)C[C@@H](O)CC(=O)O[C@H]1C)C[C@H](O)[C@H]2C(=O)O [AMPHOTERICIN B] | 0.5 (≈ 0.541 µM) | 0.25 (≈ 0.271 µM) | 2 (≈ 2.16 µM) | 2 (≈ 2.16 µM) | 2 (≈ 2.16 µM) | 1 (≈ 1.08 µM) | 2 | 2 | 2 |  |  |  |  |  |  |  |  |  |  |  |  |
